Assay results from PubChem BioAssay AID602172 (The Scripps Research Institute Molecular Screening Center, 2012).
Calls of active or inactive are those of the source.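 How the source made its calls: active means DNA binding activation reaching at least 20% of the dioxin reference response; inactive means the rest.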

These molecules were tested against Aryl hydrocarbon receptor (Cavia porcellus) (assay: AHR transformation and DRE binding stimulation – cell lysate, guinea pig liver cytosol, radiometric EMSA, mechanism study for AHR activator project, late-stage follow-up (AID 602172)). Conditions: radiometric gel.
How it was run: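 Test system: male Hartley guinea pig liver cytosol containing AHR; Input: cytosol at 8 mg protein per mL; Medium: HEDG buffer, pH 7.5; Schedule: 2.5 h compound incubation, room temperature; Signal: radiometric EMSA with phosphorimaging.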
An EC50 of 500 nM was found for `Cc1ccc(-c2cc(-c3cccs3)[nH]n2)c(O)c1` in this work. An EC50 of 1000 nM was found for `Cc1nc(N)nc(Nc2ccc(Cl)cc2)c1Br` in this work.

Same assay, conditions: radiometric gel, at 10 µM, hits give high values
A DNA binding activation (% of TCDD) of 42% was found for `COc1ccccc1C(=O)Nc1ccc(N2CCCCC2)cc1` in this work. For `Cc1ccc(Nc2ncccc2C(N)=O)cc1`, the DNA binding activation (% of TCDD) was 17.6% (inactive). `COc1cc2c(cc1NC(=O)Nc1ccc(C)cc1)oc1ccccc12` was tested, and the DNA binding activation (% of TCDD) was 17% (inactive). `CCOc1ccc(-c2cc(C)n3nc(C(N)=O)cc3n2)cc1` was tested, and the DNA binding activation (% of TCDD) was 8.2% (inactive). In the case of `CCCC(=O)Nc1nn(C)c2nc3cc(C)ccc3cc12`, the DNA binding activation (% of TCDD) is reported as 12.1% (inactive). `Cc1cc(Nc2ccc(Br)cc2)n2nc(C)nc2n1` was tested, and the DNA binding activation (% of TCDD) was 8.6% (inactive). `COc1ccc(C(=O)Nc2cc(OC)c(NC(=O)c3ccco3)cc2OC)cc1` was tested, and the DNA binding activation (% of TCDD) was 10% (inactive). A DNA binding activation (% of TCDD) of 37% was found for `Cn1c(N)c(C(=O)Nc2ccccc2F)sc1=S` in this work. For `CCOc1ccccc1NC(=O)c1ccc2nccnc2c1`, the DNA binding activation (% of TCDD) was 20% (inactive). A DNA binding activation (% of TCDD) of 20.2% was found for `COc1ccc(Cl)cc1C(=O)Nc1ccc(N(C)C(C)=O)cc1` in this work. With `CC(=O)c1ccc(NC(=O)c2cc(Cl)nc3ccccc23)cc1` the DNA binding activation (% of TCDD) was 5.3% (inactive). With `COC(=O)c1ccccc1NC(=O)Cn1ccnc1` the DNA binding activation (% of TCDD) was 5.2% (inactive). For `COc1ccccc1NC(=O)c1ccc(C(=O)Nc2ccccc2OC)nc1`, the DNA binding activation (% of TCDD) was 6.4% (inactive). `COc1ccc(NC(=O)c2cccc3c(Br)cccc23)cc1` was tested, and the DNA binding activation (% of TCDD) was 18% (inactive). A DNA binding activation (% of TCDD) of 67.8% was found for `COc1cc2ccccc2cc1C(=O)Nc1ccc(C)cc1` in this work. With `COc1ccccc1NC(=O)c1ccc2c(c1)nnn2C` the DNA binding activation (% of TCDD) was 15% (inactive). For `CN1CCN(CCCNC(=O)c2cc3c(-c4ccc(Cl)cc4)nn(C)c3s2)CC1`, the DNA binding activation (% of TCDD) was 5.4% (inactive). For `COc1ccccc1NC(=O)Nc1cccnc1`, the DNA binding activation (% of TCDD) was 10% (inactive). A DNA binding activation (% of TCDD) of 40.4% was found for `Cc1ccccc1-c1nc(-c2cccnc2)no1` in this work. A DNA binding activation (% of TCDD) of 21.6% was found for `O=C(Nc1cccc(Cl)c1)c1cccnn1` in this work. In the case of `Cc1csc(SCC(=O)Nc2ccc(Cl)cn2)n1`, the DNA binding activation (% of TCDD) is reported as 7.8% (inactive). A DNA binding activation (% of TCDD) of 46.8% was found for `CCOc1ccc(NC(=O)c2cc3ccccc3cc2OC)cc1` in this work. A DNA binding activation (% of TCDD) of 21% was found for `O=C(Nc1ccon1)c1cnc2sccn2c1=O` in this work. A DNA binding activation (% of TCDD) of 27.8% was found for `Cn1c(C(=O)N2CCC(C(N)=O)CC2)cc2cc(Cl)ccc21` in this work. A DNA binding activation (% of TCDD) of 58.6% was found for `CN(C)c1nc(N)nc(-c2nc3ccccc3s2)n1` in this work. For `O=C(CN1CCOCC1)Nc1nc2ccc([N+](=O)[O-])cc2s1`, the DNA binding activation (% of TCDD) was 3.2% (inactive). For `Cc1nnc(N2C(=O)c3cccc4c([N+](=O)[O-])ccc(c34)C2=O)s1`, the DNA binding activation (% of TCDD) was 3.7% (inactive). With `CCC(=O)Nc1cc(OC)c(NC(=O)c2ccccc2)cc1OC` the DNA binding activation (% of TCDD) was 7% (inactive). For `CCOC(=O)Cc1cc(-c2ccc(O)cc2)nc2ccc3ccccc3c12`, the DNA binding activation (% of TCDD) was 15.3% (inactive). A DNA binding activation (% of TCDD) of 59.4% was found for `O=C1c2ccccc2-c2nc3ccccc3nc21` in this work. For `Cc1c(-c2ccn[nH]2)cc(NC(=O)c2ccc(Cl)cc2)c(=O)n1N`, the DNA binding activation (% of TCDD) was 4.4% (inactive).
